An excerpt weighted towards active compounds, which were near 1.6% of everything screened.
FID counter: counter-screen for HCV NS3 helicase inhibitors: DNA intercalator displacement | DNA fluorescent intercalator displacement, fluorescence | inhibition, % at 7.9 µM | 290,000 tested, 0.17% active | AID 1845; in the data active = inhibition above about 37%;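 also: 0% = vehicle and 100% = reference compound; higher means more ethidium bromide displaced from hairpin DNA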
UBC13 inh: human UBC13 polyubiquitination inhibition | P61088 | inhibition, % at 20 µM | UBC13 polyubiquitin chain formation, TR-FRET | 330,000 tested, 0.47% active; in the data active = inhibition above about 45%, passing the limit was not always enough
Target sequence (P61088 whole entry, looked up): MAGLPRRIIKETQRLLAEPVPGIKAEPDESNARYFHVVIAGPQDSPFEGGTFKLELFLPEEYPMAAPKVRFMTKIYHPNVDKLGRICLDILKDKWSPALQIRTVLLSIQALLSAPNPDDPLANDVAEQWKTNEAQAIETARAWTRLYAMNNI
Neddyl block: blocks human cullin neddylation | calls only at 25 µM | TR-FRET cullin neddylation, biochemical | 360,000 tested, 0.58% active; in the data active = inhibition above about 36%
RAD54 inh: blocks human RAD54 Holliday junction branch migration; Q92698; FAM/BHQ fluorescence; inhibition, % at 10.4 µM; 360,000 tested, 0.14% active; AID 602329;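 active = mean normalized replicate activity at least 40 and at least half of replicates scoring 40 or more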;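 also: 0% = median of neutral control wells and 100% = median of positive control wells; inhibitors cause a drop in the FAM fluorescence signal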
Apaf-1 inh: inhibitors of human Apaf-1 apoptosome. 330,000 tested, 0.71% active. inhibition, % at 20 µM. O14727. reconstituted apoptosome caspase-3 activity, DEVD-Rh110 fluorescence; active = inhibition of at least 40% at 20 µM;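 also: plate controls were DMSO wells for no effect and DEVD-CHO caspase inhibitor wells for full effect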
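Material: biochemical Apaf-1 apoptosome reconstitution. Medium: Hepes buffer, pH 7.5. Also added: cytochrome c activation, bis-DEVD rhodamine 110 substrate. Timing: 30 min compound preincubation, 50 min activation, room temperature. Measured by: rhodamine 110 fluorescence at Ex 480/Em 540 nm.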
RAD52 anneal inh: blocks human RAD52 DNA annealing; inhibition, % at 18.7 µM; recombinant RAD52 DNA annealing, FRET fluorescence; 360,000 tested, 0.46% active;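 active = every replicate showing at least 50% inhibition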
Casp3 counter: inhibits human caspase-3 in UBC13 counter-screen; inhibition, % at 20 µM; Recombinant caspase-3, Caspase-Glo 3/7 luminescence, 60 min; 1,400 tested, 4% active; shares compounds with UBC13 inh; AID 488856;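 active = mean inhibition across replicates above about 26%, limit read from the data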;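 also: plate controls were DMSO with caspase-3 for no effect and DMSO wells lacking enzyme for full effect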
Target sequence (P42574 whole entry, looked up): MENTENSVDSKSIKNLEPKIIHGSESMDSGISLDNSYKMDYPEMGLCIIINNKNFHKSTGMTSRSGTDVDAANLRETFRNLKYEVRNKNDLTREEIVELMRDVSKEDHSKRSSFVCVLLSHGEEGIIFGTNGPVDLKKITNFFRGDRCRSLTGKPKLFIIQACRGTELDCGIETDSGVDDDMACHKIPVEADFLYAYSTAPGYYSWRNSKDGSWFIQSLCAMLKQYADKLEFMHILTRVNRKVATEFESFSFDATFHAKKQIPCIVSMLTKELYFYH
UBC13 conf: confirmation of human UBC13 polyubiquitin inhibitors; shares compounds with UBC13 inh; inhibition, % at 10 µM; 1,400 tested, 68% active; UBC13 polyubiquitination, TR-FRET, biochemical; in the data active = inhibition above about 45%
Numbers without * were called inactive; i = inactive; / = no result shown.

SMILES	FID counter	UBC13 inh	Neddyl block	RAD54 inh	Apaf-1 inh	RAD52 anneal inh	Casp3 counter	UBC13 conf
CCC(=O)NC(=S)NNC(=O)c1ccc(O)cc1	-4	86*	i	7	2	-23	4	101*
COc1ccc(NC(=O)N2CCCCN3[C@H](CO)[C@H](c4ccc(C5=CCCC5)cc4)[C@@H]3C2)cc1	/	/	/	-1	/	4	/	/
CCCNC(=O)N1CC(=O)N2[C@@H](CO)[C@H](c3ccc(-c4cccc(C)c4)cc3)[C@@H]2C1	/	/	/	/	/	4	/	/
COc1ccc(NC(=O)c2ccccc2NS(C)(=O)=O)cc1OC	-3	-9	i	6	2	-10	/	/
CCCNC(=O)N1CC2(CCN(C(=O)c3ccncc3)CC2)c2c([nH]c3cc(OC)ccc23)[C@@H]1CO	/	/	/	/	/	-13	/	/
C=C(C)COc1ccc(-c2[nH]ncc2Oc2cccc(OC)c2)c(O)c1	-4	68*	i	0	24	/	-4	68*
C[C@H]1CN([C@@H](C)CO)C(=O)Cc2cc(NC(=O)CCCN(C)C)ccc2O[C@H]1CN(C)Cc1ccc(Oc2ccccc2)cc1	/	/	/	14	/	42	/	/
CCOC(=O)c1c(C(C)(C)C)oc2ccc(O)cc12	-16	55*	i	/	16	/	-5	54*
C[C@H](CO)N1C[C@H](C)[C@@H](CN(C)Cc2ccccc2)Oc2ccc(NC(=O)CCN3CCOCC3)cc2CC1=O	/	/	/	-2	/	-2	/	/
CS(=O)(=O)Nc1ccc2c(c1)[C@@H]1C[C@@H](CC(=O)O)O[C@@H](CO)[C@@H]1O2	/	/	/	/	/	-46	/	/
C#CCOCCOCCOCCNc1nc(N2CCOCC2)nc(N2CCN(C(=O)[C@H](Cc3cc4ccccc4[nH]3)n3cc([C@@H](N)CC(C)C)nn3)CC2)n1	23	28	i	4	15	/	/	/
CCCNC(=O)N(C)C[C@H]1Oc2ncc(C3=CCCCC3)cc2C(=O)N([C@@H](C)CO)C[C@H]1C	/	/	/	-3	/	8	/	/
Cc1ccc2nc(/N=C(\N)NC(=O)NC3CCCCC3)nc(C)c2c1	6	49*	i	9	15	-8	1	68*
N#Cc1ccsc1NC(=O)C1CCN(C(=O)c2ccc(Cl)cc2)CC1	/	48*	i	/	6	-11	-2	79*
Cc1cccc(Nc2cc(C)c3c(O)cccc3n2)c1C	18	74*	i	-9	27	-72	0	58*
CC(C)C#Cc1ccc2c(c1)O[C@@H](CN(C)Cc1cccnc1)[C@@H](C)CN([C@H](C)CO)S2(=O)=O	/	/	/	-2	/	-1	/	/
Cc1ccc2ncnc(NCCCN3CCOCC3)c2c1	12	-7	i	10	-12	/	/	/
CC(=O)n1cc([C@H]2C=C(C(=O)Nc3ccccc3)O[C@@H](OCCCCO)C2)c2ccccc21	-25	69*	i	5	13	-23	2	45
COC(=O)c1sccc1NC(=O)c1cc2c(s1)CCCC2	-1	46*	i	-13	3	/	58*	20
CO[C@@H]1CN(C)C(=O)c2cc(NC(=O)C3CCOCC3)ccc2OC[C@@H](C)N(CC2CCCCC2)C[C@H]1C	/	/	/	-2	/	/	/	/
Cc1ccc(C(=O)NCCN2C3=NC[C@H](Cc4ccc(O)cc4)N3C[C@H]2Cc2ccc(O)cc2)cc1Br	/	55*	i	12	9	26	0	27
CCN(CC)CCOc1ccc(/C(=C(\Cl)c2ccccc2)c2ccccc2)cc1	/	74*	i	15	66*	27	-2	81*
O=C(C[n+]1cc(-c2ccc(Cl)c(Cl)c2)n2c1CCC2)N1c2ccccc2Sc2ccccc21	12	45*	i	/	26	/	-4	39
C[C@H](NC(=O)C[C@H]1C=C[C@@H](NC(=O)C2CCC2)[C@H](CO)O1)c1ccccc1	/	/	/	2	/	10	/	/
CCCCNC(=S)Nc1cccc2cnccc12	-1	-10	i	/	-7	-13	/	/
O=[N+]([O-])c1ccccc1-c1ccc(C(=S)N2CCCCC2)o1	-3	-38	i	-1	28	-11	/	/
NCCCn1c(C(=O)c2cc(Cl)c(N)c(Cl)c2)c2ccccc2[n+]1[O-]	/	97*	i	13	6	22	1	100*

Screening results (PubChem BioAssay)
